PAFAH2 FP inh: PAFAH2 enzyme inhibitors, primary screen, biochemical, fluorescence polarization, human | Platelet-activating factor acetylhydrolase 2, cytoplasmic (Homo sapiens), Q99487 | recombinant PAFAH2, FP-rhodamine activity probe | inhibition, % at 3.39 µM | 340,000 compounds, 0.99% hits | AID 492956, 2010;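 active = inhibition above the mean over all tested compounds plus 3 SD, cut at about 30% in these data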;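 also: inhibitors block probe labeling of enzyme so polarization drops; 0% = enzyme with DMSO and 100% = wells lacking PAFAH2 protein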
ASAP1 GAP inh: inhibitors of human ASAP1 ArfGAP activity, primary screen, biochemical, fluorescence polarization | Arf-GAP with SH3 domain, ANK repeat and PH domain-containing protein 1 (Homo sapiens), … | ASAP1-stimulated ARF1 GTP hydrolysis, GDP FP detection | inhibition, % at 16.5 µM | 360,000 compounds, 0.19% hits; in the data active = inhibition above about 25%;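 also: 0% = vehicle with enzyme and substrate and 100% = no enzyme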
Target sequence (Q9ULH1 325-724 limits assumed): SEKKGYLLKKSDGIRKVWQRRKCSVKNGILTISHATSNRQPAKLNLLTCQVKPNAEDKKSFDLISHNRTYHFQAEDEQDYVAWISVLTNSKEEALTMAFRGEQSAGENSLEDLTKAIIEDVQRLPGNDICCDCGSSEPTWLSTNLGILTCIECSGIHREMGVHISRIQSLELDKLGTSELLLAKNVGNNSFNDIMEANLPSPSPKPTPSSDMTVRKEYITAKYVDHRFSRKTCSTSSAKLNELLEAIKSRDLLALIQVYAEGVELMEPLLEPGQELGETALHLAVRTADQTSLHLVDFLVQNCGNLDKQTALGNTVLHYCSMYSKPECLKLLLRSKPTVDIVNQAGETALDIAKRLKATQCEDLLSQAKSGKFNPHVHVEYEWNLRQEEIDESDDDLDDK
pPAFAH inh: pPAFAH enzyme inhibitors, primary screen, biochemical, fluorescence polarization, human | 330,000 compounds, 1.5% hits | recombinant pPAFAH, FP-rhodamine probe fluorescence polarization | inhibition, % at 3.39 µM;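 active = inhibition above the mean inhibition across the screen plus 3 SD, cut at about 25% in these data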;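 also: inhibitors block binding of the rhodamine activity-based probe so polarization drops; 0% = enzyme with DMSO and 100% = wells lacking pPAFAH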
ARFGAP1 inh: inhibitors of rat ARFGAP1 GAP activity, primary screen, biochemical, fluorescence polarization, GDP tracer; Arfgap1-stimulated ARF1 GTP hydrolysis, GDP FP detection; inhibition, % at 16.5 µM; 360,000 compounds, 0.26% hits; AID 651572, 2012;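 active = inhibition above a per-plate limit, mean inhibition of low control wells plus 3 SD, cut at about 25% in these data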;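 also: 0% = DMSO wells with enzyme and 100% = wells lacking Arfgap1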
Target sequence (Q62848 1-136 limits assumed): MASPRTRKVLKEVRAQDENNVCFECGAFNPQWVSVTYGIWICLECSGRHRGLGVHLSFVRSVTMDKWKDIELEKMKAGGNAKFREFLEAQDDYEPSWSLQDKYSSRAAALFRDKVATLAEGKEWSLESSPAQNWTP
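Material: truncated rat Arfgap1 GAP domain; Incubation: compound-enzyme preincubation 20 min, reaction 120 min, detection 60 min, 25 °C; Read-out: percent inhibition of Arfgap1-stimulated GTP hydrolysis; Technique: FP, GDP Alexa 633 tracer displaced from anti-GDP antibody, 620/688 nm; Controls: No-Arfgap1 wells (100%) versus DMSO full-reaction wells (0%); Replication: single well per compound.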
PAFAH1B3 inh: PAFAH1B3 enzyme inhibitors, primary screen, biochemical, fluorescence polarization, human; recombinant PAFAH1B3, FP-rhodamine probe; Platelet-activating factor acetylhydrolase IB subunit alpha1 (Homo sapiens), Q15102; 340,000 compounds, 0.28% hits; AID 492972, 2010; inhibition, % at 3.39 µM;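 active = inhibition above the screen-wide average of all tested compounds plus 3 SD, cut at about 25% in these data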;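 also: 0% = enzyme with DMSO only and 100% = wells lacking PAFAH1B3 protein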
PAFAH1B2 FP inh: PAFAH1B2 enzyme inhibitors, primary screen, biochemical, fluorescence polarization, human. 340,000 compounds, 1.2% hits. recombinant PAFAH1B2, FP-rhodamine activity probe. AID 492953, 2010. inhibition, % at 3.39 µM. Platelet-activating factor acetylhydrolase IB subunit alpha2 (Homo sapiens), P68402;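 active = inhibition above the mean of all tested compounds plus 3 SD, cut at about 24% in these data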;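 also: 0% = enzyme with DMSO and 100% = wells lacking PAFAH1B2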
PAFAH1B3 confirm: PAFAH1B3 enzyme inhibitors, confirmation, biochemical, fluorescence polarization, human | inhibition, % at 3.39 µM | shares compounds with PAFAH1B3 inh | 390 compounds, 30% hits | AID 493032, 2011 | recombinant PAFAH1B3, FP-Rh activity-based probe;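 active = average inhibition over triplicate runs above the hit cutoff set in the earlier primary screen, cut at about 25% in these data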;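 also: 0% = enzyme with DMSO and 100% = wells lacking PAFAH1B3 protein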
The depositor's hits bear a star; nt = not tested or not shown. The list is not random: actives were taken first. Their share in the collection is about 2.7%.

SMILES | PAFAH2 FP inh | ASAP1 GAP inh | pPAFAH inh | ARFGAP1 inh | PAFAH1B3 inh | PAFAH1B2 FP inh | PAFAH1B3 confirm
CCOC(=O)/C(=C/c1ccco1)NC(=O)c1ccc(Br)o1 | -5 | 9 | 1 | -2 | 6 | -2 | nt
CC(C)NCC(O)(c1ccc(Cl)cc1)c1ccc(Cl)cc1 | -5 | -4 | 1 | 3 | 29* | 6 | 7
NS(=O)(=O)c1ccc(CNS(=O)(=O)c2ccc(Cl)nc2)cc1 | -1 | 1 | 2 | 2 | 8 | 4 | nt
Cc1ccc(-n2[nH]c(C)c(/C=N/NC(=O)c3ccc(O)cc3O)c2=O)cc1 | 7 | nt | 13 | nt | 27* | 14 | 14
COCCn1c(NCc2ccco2)nc2c1c(=O)[nH]c(=O)n2C | 5 | 3 | -4 | -4 | 14 | 2 | nt
CCCNC(=O)c1ccc2c(=O)c(O)c(-c3ccc(C)cc3)[nH]c2c1 | -20 | 12 | 15 | 6 | 27* | 10 | 6
CN(C)CCCCCCCCCCC(=O)/C=N/O | 8 | 4 | 6 | 6 | 27* | 12 | 22
CCCC[n+]1ccn(C2=C([O-])c3ccccc3C(=O)/C2=N\S(=O)(=O)c2ccccc2)c1 | 10 | 4 | -4 | 4 | 36* | 13 | 26*
O=C(COC(=O)c1ccc([N+](=O)[O-])s1)NC(c1ccccc1)c1ccccc1 | 16 | -2 | 13 | -11 | 42* | 8 | 16
CSc1nc2c(cnn2-c2ccccc2)c(=O)n1N | 1 | 1 | 5 | 3 | 1 | -3 | nt
Cc1ccc(C)c(OCCn2cc(C(=O)O)c3ccccc32)c1 | nt | 7 | 3 | 7 | nt | nt | nt
Cn1cccc1C(=O)OCC(=O)Nc1cccc(S(=O)(=O)N2CCOCC2)c1 | 29 | 0 | -2 | -10 | 5 | 2 | nt
COc1ccc(N=Nc2cc(OC)c(N)cc2OC)cc1 | -1 | -6 | nt | 1 | 6 | 4 | nt
CC(=O)Oc1cccc(N2C(=O)c3cccc4c([N+](=O)[O-])ccc(c34)C2=O)c1 | 1 | -15 | 5 | -9 | 28* | 14 | 40*
COc1ccc(N2CS(=O)CC2=O)cc1 (stereo not drawn) | 0 | 0 | 1 | -2 | 43* | 3 | 5
CCCC[n+]1c2ccccc2cc2ccccc21 | 3 | -2 | 3 | 11 | 27* | 7 | 35*
CC(C)(C)c1ccc(NC(=O)COC(=O)c2ccc([N+](=O)[O-])s2)cc1 | 20 | 6 | 15 | -3 | 38* | 23 | 24
Cc1cccc(C(=O)Oc2ccc(/C=N/NC(=O)c3cc(O)cc(O)c3)cc2)c1 | -17 | -1 | nt | -11 | 26* | 5 | 12
CC(=O)SCCC(=O)Nc1ccccc1 | -3 | -1 | 6 | 2 | 26* | 1 | 14
COC(=O)c1cc2c(c3c4cc(F)ccc4n(S(=O)(=O)c4ccccc4)c13)C(=O)N(Cc1ccco1)C2 | nt | -5 | nt | 5 | nt | nt | nt
CC(=O)c1c(C)[nH]c(C(=O)Nc2ccc(Cl)c(S(=O)(=O)N3CCOCC3)c2)c1C | 2 | 11 | -3 | 4 | 28* | 8 | 5
CC(=O)Nc1ccc(NC(=O)CSc2nnc(-c3ccco3)o2)cc1 | -12 | -10 | -4 | 4 | 4 | 1 | nt
Cc1ccc(NC2=CC(=O)C(=O)c3ccccc32)c(C)c1 | 5 | 6 | 3 | 9 | 40* | 6 | 17
CC(C)(C)NCC(O)COc1cccc2c1C[C@H](O)[C@H](O)C2 (stereo partly drawn) | -4 | 6 | 1 | 7 | 33* | -7 | 9
CCCCOc1ccc(C(=O)NC2CCCCN(C)C2=O)cc1 (stereo not drawn) | nt | -3 | nt | -1 | nt | nt | nt
SMILES | PAFAH2 FP inh | ASAP1 GAP inh | pPAFAH inh | ARFGAP1 inh | PAFAH1B3 inh | PAFAH1B2 FP inh | PAFAH1B3 confirm
O=C(COC(=O)C1CCC(=O)N1)Nc1cccc([N+](=O)[O-])c1 (stereo not drawn) | -10 | 11 | -1 | 3 | 11 | 4 | nt
O=C(COc1ccc(/C=N/NC(=O)C(=O)N2CCCCCC2)cc1)Nc1ccccc1Cl | 5 | 2 | 0 | -2 | 1 | 0 | nt
COc1ccc(-c2[nH]ncc2/C=N/NC(=O)c2ccc(Br)cc2)c(OC)c1 | -4 | 8 | -1 | 11 | 6 | 5 | nt
COCc1cc(N2CCN(C(=O)OC(C)(C)C)C[C@H]2C)ccc1N1CCN(Cc2ccccc2)[C@H](C)C1 | nt | -4 | nt | -13 | nt | nt | nt
COC(=O)[C@@]1(Cc2ccc(OC)cc2)[C@H]2c3cc(C(=O)N4CCCC4)n(Cc4ccccc4)c3C[C@H]2CN1C(=O)c1ccccc1 | nt | -3 | nt | -3 | nt | nt | nt
C[C@H]1COc2cccc(N3CCCC3)c2S(=O)(=O)N1 | nt | -11 | nt | 13 | nt | nt | nt
O=c1cc(-c2ccc(O)c(O)c2)oc2c(C3O[C@H](CO)[C@@H](O)[C@H](O)[C@H]3O)c(O)cc(O)c12 (stereo partly drawn) | -3 | -5 | 4 | -2 | 30* | 2 | 11
O=C(O)c1ccc(NC2=C(Cl)C(=O)c3ccccc3C2=O)cc1 | 12 | -9 | -2 | 12 | 33* | 12 | 23
CNC1=C(N(C(C)=O)c2ccc(Br)cc2)C(=O)c2ccccc2C1=O | -2 | 9 | -3 | -6 | 38* | -2 | 17
O=C(NC1CCCC1)[C@@H]1CCCN1C(=O)[C@@H](NC(=O)N1CCOCC1)C1CCCCC1 | nt | -11 | nt | -13 | nt | nt | nt
CC(=O)NCc1ccc(OCCCN2CCC(C(O)(c3ccccc3)c3ccccc3)CC2)cc1 | nt | 4 | nt | 3 | nt | nt | nt
Cc1ccc(O)c(CNc2nc3ccccc3n2C(C)C)c1 | 9 | 3 | 6 | 4 | 6 | 0 | nt
CC(C)Cn1c(N)c(C(=O)NCC2CCCO2)c2nc3ccccc3nc21 (stereo not drawn) | 12 | 11 | 13 | 13 | 32* | 8 | 14
CC(=O)N(c1ccc2oc(=O)sc2c1)S(=O)(=O)c1ccccc1 | 7 | -3 | 4 | -6 | 6 | 12 | nt
CCC1=C([N+](=O)[O-])C(c2ccc3c(c2)OCO3)NC(=O)N1 (stereo not drawn) | -1 | 9 | 3 | -1 | 4 | 10 | nt
CCOC(=O)c1ccc(NC(C)=O)c([N+](=O)[O-])c1 | 3 | 3 | 4 | 6 | 2 | 4 | nt
Cc1cn2c(N)c(C=C3C=C(Cl)C(=O)C(Cl)=C3)c(=O)nc2s1 | 6 | 0 | nt | -19 | 35* | 9 | 23
CCCCS(=O)(=O)NCC1CCN(C(=O)C(=O)c2cc3ccccc3o2)CC1 | nt | -8 | nt | 3 | nt | nt | nt
CCCCn1c(N)c(N(CCC(C)C)C(=O)COC(=O)c2ccc([N+](=O)[O-])s2)c(=O)[nH]c1=O | 25 | -7 | 2 | -15 | 30* | 13 | 22

Source: PubChem BioAssay
